From ChEMBL document CHEMBL4622996, “Discovery of Vixotrigine: A Novel Use-Dependent Sodium Channel Blocker for the Treatment of Trigeminal Neuralgia” (ACS Med Chem Lett, 2020)
Active and inactive are the calls of the source. The rule behind the calls is not given here.

Assays:
[1] = target: T1, Solute carrier organic anion transporter family member 1B1 (Homo sapiens, UniProt Q9Y6L6); assay: Inhibition of OATP1B1 (unknown origin) upto 100 uM
T1 sequence (Q9Y6L6 whole entry): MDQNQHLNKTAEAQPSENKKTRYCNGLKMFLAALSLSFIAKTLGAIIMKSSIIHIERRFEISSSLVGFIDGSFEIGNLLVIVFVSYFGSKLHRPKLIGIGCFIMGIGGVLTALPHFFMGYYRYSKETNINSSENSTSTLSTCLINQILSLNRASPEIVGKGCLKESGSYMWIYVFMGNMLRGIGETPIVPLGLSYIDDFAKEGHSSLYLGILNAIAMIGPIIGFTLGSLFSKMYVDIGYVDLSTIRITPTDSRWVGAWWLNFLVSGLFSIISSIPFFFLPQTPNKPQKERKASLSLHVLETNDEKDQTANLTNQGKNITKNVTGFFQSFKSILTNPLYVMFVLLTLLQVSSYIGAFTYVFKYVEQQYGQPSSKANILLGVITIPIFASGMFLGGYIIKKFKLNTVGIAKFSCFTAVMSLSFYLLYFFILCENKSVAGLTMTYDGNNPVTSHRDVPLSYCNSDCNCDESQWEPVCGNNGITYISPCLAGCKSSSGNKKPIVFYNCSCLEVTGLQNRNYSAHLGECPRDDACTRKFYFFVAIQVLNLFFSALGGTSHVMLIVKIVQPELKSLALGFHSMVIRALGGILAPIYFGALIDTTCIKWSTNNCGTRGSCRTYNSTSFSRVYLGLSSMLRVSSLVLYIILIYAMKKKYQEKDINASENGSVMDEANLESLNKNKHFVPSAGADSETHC

Cytochrome P450 1A2 = target: T2, Cytochrome P450 1A2 (Homo sapiens, UniProt P05177); assay: Inhibition of CYP1A2 (unknown origin); type: ADME
T2 sequence (P05177 whole entry): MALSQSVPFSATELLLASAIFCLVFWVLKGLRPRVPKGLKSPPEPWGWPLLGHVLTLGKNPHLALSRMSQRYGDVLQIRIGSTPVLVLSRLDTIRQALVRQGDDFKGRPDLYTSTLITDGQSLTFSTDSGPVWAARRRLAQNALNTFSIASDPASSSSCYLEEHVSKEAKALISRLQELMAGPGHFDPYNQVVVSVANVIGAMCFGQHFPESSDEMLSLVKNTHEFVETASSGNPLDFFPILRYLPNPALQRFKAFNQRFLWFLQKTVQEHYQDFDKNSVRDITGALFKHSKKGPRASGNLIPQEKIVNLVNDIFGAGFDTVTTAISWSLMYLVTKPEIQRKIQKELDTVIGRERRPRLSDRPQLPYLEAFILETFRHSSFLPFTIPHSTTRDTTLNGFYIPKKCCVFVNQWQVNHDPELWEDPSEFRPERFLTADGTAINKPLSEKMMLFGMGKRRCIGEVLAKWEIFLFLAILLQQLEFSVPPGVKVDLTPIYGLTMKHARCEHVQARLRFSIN

[2] = target: T3, Solute carrier family 22 member 2 (Homo sapiens, UniProt O15244); assay: Inhibition of OCT2 (unknown origin)
T3 sequence (O15244 whole entry): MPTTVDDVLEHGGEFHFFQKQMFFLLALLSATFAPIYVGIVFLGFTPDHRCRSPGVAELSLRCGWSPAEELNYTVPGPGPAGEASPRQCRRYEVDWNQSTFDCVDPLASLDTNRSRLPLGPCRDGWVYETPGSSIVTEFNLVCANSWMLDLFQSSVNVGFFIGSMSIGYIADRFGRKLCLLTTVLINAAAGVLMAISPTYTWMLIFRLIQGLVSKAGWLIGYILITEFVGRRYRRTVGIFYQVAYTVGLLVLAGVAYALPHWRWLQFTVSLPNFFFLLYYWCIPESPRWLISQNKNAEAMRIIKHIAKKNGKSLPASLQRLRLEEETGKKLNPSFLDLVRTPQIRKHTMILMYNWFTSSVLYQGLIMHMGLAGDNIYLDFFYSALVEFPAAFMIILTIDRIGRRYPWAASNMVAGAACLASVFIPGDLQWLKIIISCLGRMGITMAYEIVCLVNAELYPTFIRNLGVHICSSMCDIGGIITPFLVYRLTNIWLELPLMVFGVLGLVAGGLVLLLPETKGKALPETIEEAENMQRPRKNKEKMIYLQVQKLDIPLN

[3] = Oral bioavailability in monkey at 3 mg/kg; type: ADME, organism-based, Macaca mulatta; conditions: rhesus monkey, in vivo
Rattus norvegicus = assay: Antiinflammatory activity in complete Freund's adjuvant-induced knee joint rat model of subchronic inflammation assessed as inhibition of CFA-induced hypersensitivity to pain at 1 mg/kg, BID; type: functional, organism-based
Method in brief: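 CFA-induced knee joint model of subchronic inflammation; oral 1 mg/kg BID over a 5-day dosing period; reversal of hypersensitivity compared against celecoxib.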

[4] = Toxicity in rat assessed as sedation by measuring spontaneous locomotor activity at 60 mg/kg, po; type: organism-based; conditions: in vivo
Method in brief: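 Male rats, spontaneous locomotor activity test; oral doses 60, 100 or 300 mg/kg given 30 min before the session; plasma sampled 60 min postdose at 60 mg/kg.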

Cytochrome P450 2C8 = target: T4, Cytochrome P450 2C8 (Homo sapiens, UniProt P10632); assay: Inhibition of CYP2C8 (unknown origin); type: ADME
T4 sequence (P10632 whole entry): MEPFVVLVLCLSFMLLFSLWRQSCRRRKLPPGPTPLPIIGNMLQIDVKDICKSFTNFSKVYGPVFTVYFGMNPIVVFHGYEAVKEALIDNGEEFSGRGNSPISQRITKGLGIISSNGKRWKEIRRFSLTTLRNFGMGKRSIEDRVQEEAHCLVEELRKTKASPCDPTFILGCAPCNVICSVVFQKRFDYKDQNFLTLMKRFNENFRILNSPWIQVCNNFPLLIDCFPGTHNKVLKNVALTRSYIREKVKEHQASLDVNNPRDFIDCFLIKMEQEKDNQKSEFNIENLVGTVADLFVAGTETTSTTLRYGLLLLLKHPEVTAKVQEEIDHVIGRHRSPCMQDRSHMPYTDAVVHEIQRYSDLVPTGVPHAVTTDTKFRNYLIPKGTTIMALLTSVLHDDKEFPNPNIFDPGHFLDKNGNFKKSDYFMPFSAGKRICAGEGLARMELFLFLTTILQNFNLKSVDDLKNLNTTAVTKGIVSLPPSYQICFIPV

[5] = target: Sodium channel protein type 3 subunit alpha (Homo sapiens, UniProt Q9NY46); assay: Inhibition of Nav1.3 (unknown origin) expressed in HEK293 cells assessed as inhibition of sodium current incubated for 3 to 3.5 mins by electrophysiology assay; type: cell-based
Chain of Sodium channel protein type 3 subunit alpha (Q9NY46 whole entry): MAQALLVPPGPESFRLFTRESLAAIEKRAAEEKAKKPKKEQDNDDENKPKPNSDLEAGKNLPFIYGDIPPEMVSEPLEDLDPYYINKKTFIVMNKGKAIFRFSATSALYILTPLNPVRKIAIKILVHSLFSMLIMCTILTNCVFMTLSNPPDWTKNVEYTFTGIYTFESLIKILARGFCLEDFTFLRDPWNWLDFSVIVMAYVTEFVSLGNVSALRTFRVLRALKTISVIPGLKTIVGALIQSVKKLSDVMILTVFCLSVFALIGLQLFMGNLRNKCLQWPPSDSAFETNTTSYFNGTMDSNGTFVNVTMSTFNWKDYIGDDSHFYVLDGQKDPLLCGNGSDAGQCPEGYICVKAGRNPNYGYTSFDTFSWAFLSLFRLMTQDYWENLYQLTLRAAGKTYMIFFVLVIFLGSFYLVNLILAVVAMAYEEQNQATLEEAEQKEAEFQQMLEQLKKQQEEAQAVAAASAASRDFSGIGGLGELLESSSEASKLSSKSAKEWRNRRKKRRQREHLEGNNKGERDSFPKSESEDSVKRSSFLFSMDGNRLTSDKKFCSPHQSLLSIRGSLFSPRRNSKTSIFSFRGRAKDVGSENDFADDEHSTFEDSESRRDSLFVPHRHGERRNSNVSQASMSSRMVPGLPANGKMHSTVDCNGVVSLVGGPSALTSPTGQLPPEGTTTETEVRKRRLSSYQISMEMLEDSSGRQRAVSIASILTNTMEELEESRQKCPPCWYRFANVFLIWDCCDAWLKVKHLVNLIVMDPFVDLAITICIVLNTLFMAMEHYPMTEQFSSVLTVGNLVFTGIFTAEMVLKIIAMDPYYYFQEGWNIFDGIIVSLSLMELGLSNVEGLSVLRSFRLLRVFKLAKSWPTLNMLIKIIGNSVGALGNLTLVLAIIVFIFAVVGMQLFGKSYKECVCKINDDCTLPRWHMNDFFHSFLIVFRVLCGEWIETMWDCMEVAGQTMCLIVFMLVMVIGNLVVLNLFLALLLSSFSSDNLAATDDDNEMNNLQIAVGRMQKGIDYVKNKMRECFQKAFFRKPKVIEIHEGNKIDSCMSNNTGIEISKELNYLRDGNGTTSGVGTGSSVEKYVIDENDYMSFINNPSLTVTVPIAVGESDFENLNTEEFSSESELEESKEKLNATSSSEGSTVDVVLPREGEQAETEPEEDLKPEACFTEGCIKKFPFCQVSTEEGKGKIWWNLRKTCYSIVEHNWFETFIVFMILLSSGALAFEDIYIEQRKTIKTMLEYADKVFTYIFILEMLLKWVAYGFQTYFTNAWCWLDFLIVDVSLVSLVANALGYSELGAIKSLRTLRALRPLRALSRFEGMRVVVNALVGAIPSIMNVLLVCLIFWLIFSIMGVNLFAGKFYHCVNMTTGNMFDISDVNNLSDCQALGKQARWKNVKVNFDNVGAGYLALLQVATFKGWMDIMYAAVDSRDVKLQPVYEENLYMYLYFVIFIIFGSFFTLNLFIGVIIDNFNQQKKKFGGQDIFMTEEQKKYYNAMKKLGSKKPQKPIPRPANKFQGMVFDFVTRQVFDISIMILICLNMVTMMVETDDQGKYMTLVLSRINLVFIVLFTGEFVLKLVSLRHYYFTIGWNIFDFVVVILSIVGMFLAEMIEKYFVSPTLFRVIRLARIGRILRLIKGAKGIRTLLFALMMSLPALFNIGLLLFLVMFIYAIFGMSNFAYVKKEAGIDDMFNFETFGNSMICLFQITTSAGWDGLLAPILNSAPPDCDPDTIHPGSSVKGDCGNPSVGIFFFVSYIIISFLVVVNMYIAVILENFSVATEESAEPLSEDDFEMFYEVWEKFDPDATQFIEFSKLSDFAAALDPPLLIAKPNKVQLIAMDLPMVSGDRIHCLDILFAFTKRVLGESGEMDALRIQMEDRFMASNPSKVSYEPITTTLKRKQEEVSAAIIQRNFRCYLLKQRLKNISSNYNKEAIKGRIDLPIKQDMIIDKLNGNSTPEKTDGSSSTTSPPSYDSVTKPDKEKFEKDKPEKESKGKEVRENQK
Method in brief: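 HEK293 cells stably expressing NaV1.3, grown in DMEM-F12 with 10% FBS at 37 °C, dissociated at 50–70% confluency; IonWorksHT planar patch clamp at 21–23 °C, amphotericin perforated access; intracellular K-gluconate 100, KCl 40, MgCl2 3.2, EGTA 3, HEPES 5 mM, pH 7.3.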

[6] = Cmax in rat at 3 mg/kg, po; type: ADME, organism-based; design: dose 3 mg/kg, route oral; conditions: in vivo

SMILES: Cl.NC(=O)[C@@H]1CC[C@H](c2ccc(OCc3ccccc3F)cc2)N1 [RAXATRIGINE HYDROCHLORIDE]
- inhibition (INH) [1]: Not Active
- IC50 (Cytochrome P450 1A2): 13 µM
- inhibition (INH) [2]: Not Active
- bioavailability [3]: 42%
- Activity (Rattus norvegicus): Active
- Activity [4]: Non-Toxic
- IC50 (Cytochrome P450 2C8): > 100 µM
- IC50 [5]: 63.1 µM
- Cmax [6]: 226 ng/mL
